Published values collected from several papers.
Cell line: HepG2
Observed: cell growth or viability

SMILES | technique | concentration | time | endpoint | result
CCNC(=O)c1cn(CC)c2cc(N3CCC(C)CC3)c(F)cc2c1=O | ATP luminescence |  | 48 h | EC50 | > 40 µM
c1cncc(-c2nc3ccccc3[nH]2)c1 | MTT |  | 48 h | IC50 | 70.6 µM
O=C(CN1C(=O)/C(=C/c2ccccc2Cl)SC1=S)Nc1ccccc1 | MTT | 10 µM |  | inhibition | 11%
CCOC(=O)c1ccc(-n2c(C)cc(/C=C/c3ccc(OCC)cc3)c(C#N)c2=O)cc1 | MTT | 12.5 µM | 24 h | viability | 90.3%
COc1ccc(NC(=O)c2c(Nc3ccccc3)sc(C#N)c2NC(=O)CNc2ccccc2)cc1 | SRB | 0.1 µM | 48 h | viability | 82.4%
O=C(CN1C(=O)/C(=C/c2ccc(O)cc2)SC1=S)Nc1ccccc1 | MTT | 10 µM |  | inhibition | 31.6%
COc1ccc(NC(=O)c2c(Nc3ccccc3)sc(C(=O)NN=Cc3ccc(Cl)cc3)c2NC(C)=O)cc1 | SRB | 1 nM | 48 h | viability | 100%
Cc1cc(=O)oc2ccc(-c3cc(-c4cccs4)nc(N)n3)c(O)c12 | MTT | 2 µg/mL | 72 h | inhibition | 0%
COc1ccc(NC(=O)c2c(Nc3ccccc3)sc(C#N)c2NC(=O)CNc2ccc(OC)c(OC)c2)cc1 | SRB | 10 µM | 48 h | viability | 71.4%
Cc1cc(Nc2ccc(C(=O)N/N=C/c3ccccc3)cc2)c2cccc(O)c2n1 | MTT | 20 µM |  | inhibition | 48.9%
C=CCn1c(-c2ccc(OC)c(OC)c2)nc2ccccc21 | MTT |  |  | IC50 | 53.8 µM
O=C(CN1C(=O)/C(=C/c2cccc(Cl)c2)SC1=S)Nc1ccccc1 | MTT | 10 µM |  | inhibition | 10%
Cc1cc(=O)oc2ccc(-c3cc(-c4ccc(Br)cc4)nc(N)n3)c(O)c12 | MTT | 8 µg/mL | 72 h | inhibition | 0%
COc1ccc(NC(=O)c2c(Nc3ccccc3)sc(C#N)c2NC(=O)CNc2ccc([N+](=O)[O-])cc2)cc1 | SRB | 1 nM | 48 h | viability | 100%
C[C@H]1[C@@H](CC(=O)NCC(=O)N[C@@H](CC(=O)NC(C)(C)C)C(=O)NCCNC(=O)c2cc(-c3ccccc3F)ccc2F)O[C@@H]2O[C@@]3(C)CC[C@H]4[C@H](C)CC[C@@H]1[C@@]24OO3 | ATP luminescence |  | 72 h | EC50 | 5.8 µM
COc1ccc(C=NNC(=O)c2sc(Nc3ccccc3)c(C(=O)Nc3ccc(OC)cc3)c2NC(C)=O)cc1 | SRB | 1 nM | 48 h | viability | 102%
CCOC(=O)c1cn(CC)c2cc(N3CCC(Cc4ccccc4)CC3)c(F)cc2c1=O | ATP luminescence |  | 48 h | EC50 | > 40 µM
COc1ccc(-c2cc(-c3ccc4oc(=O)cc(C)c4c3O)nc(N)n2)cc1 | MTT | 2 µg/mL | 72 h | inhibition | 0%
O=C(CN1C(=O)/C(=C/c2ccc[nH]2)SC1=S)Nc1ccccc1 | MTT | 10 µM |  | inhibition | 9.65%
Cc1ccc(-c2cc(-c3ccc4oc(=O)cc(C)c4c3O)nc(N)n2)cc1 | MTT | 128 µg/mL | 72 h | inhibition | 27%
Cc1ccc2nc(-c3ccc4c(c3)OCO4)[nH]c2c1 | MTT |  | 48 h | IC50 | 79 µM
CC(=O)Nc1cccc(-n2c(=O)n(C3CC3)c(=O)c3c(Nc4ccc(I)cc4F)n(C)c(=O)c(C)c32)c1 | resazurin | 390 pM | 72 h | viability | 103%
Cc1cc(=O)oc2ccc(-c3cc(-c4ccccc4)nc(N)n3)c(O)c12 | MTT | 32 µg/mL | 72 h | inhibition | 5%
COc1ccc(NC(=O)c2c(Nc3ccccc3)sc(C#N)c2NC(=O)CNc2ccc(Cl)cc2)cc1 | SRB | 1 µM | 48 h | viability | 45.3%

SMILES | technique | concentration | time | endpoint | result
CCOC(=O)c1ccc(-n2c(-c3ccc(C)cc3)cc(-c3ccc(O)cc3)c(C#N)c2=O)cc1 | MTT | 3.125 µM | 24 h | viability | 88%
Cc1ccc2nc(-c3ccc(Cl)c(Cl)c3)n(Cc3ccccc3)c2c1 | MTT |  |  | IC50 | > 100 µM
CCOC(=O)c1ccc(-n2c(N)c(C#N)c(CC#N)c(C#N)c2=O)cc1 | MTT | 12.5 µM | 24 h | viability | 63.6%
COc1cccc(-c2nc3ccc(C)cc3[nH]2)c1 | MTT |  | 48 h | IC50 | 26.9 µM
CCn1cc(-c2nc(C)no2)c(=O)c2cc(F)c(N3CCOCC3)cc21 | ATP luminescence |  | 48 h | EC50 | > 40 µM
CCOC(=O)c1ccc(N2C(N)=C(C#N)C3(C(=O)Nc4ccccc43)C(C#N)=C2O)cc1 (centres unmarked) | MTT | 6.25 µM | 24 h | viability | 61.3%
CC(C)(CO)Cn1nc(-c2ccc3cc(OC4CC4)ccc3c2)c2c(N)ncnc21 |  |  |  | GI50 | > 10 µM
CCn1cc(-c2ccccn2)c(=O)c2cc(F)c(N3CCC(C)CC3)cc21 | ATP luminescence |  | 48 h | EC50 | > 40 µM
CN1CCN(CCn2cccc2/C=N/NC(=O)Nc2cc3c(Nc4ccc(F)c(Cl)c4)ncnc3cc2O[C@H]2CCOC2)CC1 | MTT |  | 72 h | IC50 | 0.15 µM
CCn1cc(-c2nc(C)no2)c(=O)c2cc(F)c(N3CCC(c4ccccc4)CC3)cc21 | ATP luminescence |  | 48 h | EC50 | > 40 µM
Cc1cc(=O)oc2ccc(-c3cc(-c4ccc(Cl)cc4)nc(N)n3)c(O)c12 | MTT | 2 µg/mL | 72 h | inhibition | 16%
CC(=O)O[C@H]1C(=O)[C@@]2(C)[C@H]([C@H](OC(=O)c3ccccc3)[C@]3(O)C[C@H](OC(=O)[C@H](O)[C@@H](NC(=O)c4ccccc4)c4ccccc4)C(C)=C1C3(C)C)[C@]1(OC(C)=O)CO[C@@H]1C[C@@H]2O | MTT |  |  | IC50 | 4.75 µM
Cc1cc(Nc2ccc(C(=O)N/N=C/c3ccncc3)cc2)c2cccc(O)c2n1 | MTT | 20 µM |  | inhibition | 47.7%
Cc1ccc2nc(-c3ccccc3Cl)[nH]c2c1 | MTT |  | 48 h | IC50 | 95.6 µM
CCOC(=O)c1ccc(-n2c(C)cc(/C=C/c3ccc(OC)cc3)c(C#N)c2=O)cc1 | MTT | 3.125 µM | 24 h | viability | 100%
Cc1ccc2nc(-c3c(F)cccc3Cl)[nH]c2c1 | MTT |  | 48 h | IC50 | > 100 µM
COc1cccc(NC(=O)CN2C(=O)/C(=C/c3ccco3)SC2=S)c1 | MTT | 10 µM |  | inhibition | 5.43%
COc1cc2ncnc(Nc3ccc(F)c(Cl)c3)c2cc1NC(=O)N/N=C/c1cccn1CCN1CCN(C)CC1 | MTT |  | 72 h | IC50 | 0.22 µM
COc1ccc(NC(=O)c2c(Nc3ccccc3)sc(C(=O)NN=Cc3cc(OC)c(OC)c(OC)c3)c2NC(C)=O)cc1 | SRB | 0.1 µM | 48 h | viability | 76.5%
COc1cccc(NC(=O)CN2C(=O)/C(=C/C3CC3)SC2=S)c1 | MTT | 10 µM |  | inhibition | 12.1%
COc1ccc(NC(=O)c2c(Nc3ccccc3)sc(C#N)c2NC(=O)CNc2ccccc2[N+](=O)[O-])cc1 | SRB | 100 µM | 48 h | viability | 89.7%
O=C(CN1C(=O)/C(=C/c2ccc([N+](=O)[O-])cc2)SC1=S)Nc1ccccc1 | MTT | 10 µM |  | inhibition | 22.6%
CCOC(=O)c1ccc(NC(=O)C2=C3C(=Nc4ccccc43)NC2=O)cc1 | MTT | 25 µM | 24 h | viability | 56.3%
